These results are taken from ChEMBL document CHEMBL1125800, “Design of potent linear PAF antagonists” (J Med Chem, 1991).

Type in all cases: functional
Assay [1] is filed under the species Oryctolagus cuniculus. The experiment in a line: In vitro inhibition of platelet aggregation (rabbit) induced by PAF. In short, it runs like this: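 Aggregation of platelet-rich plasma, obtained by spinning blood at 250 g for 10 min at 4 °C. The PRP was diluted with platelet-poor plasma (3000 g, 10 min) to […]. Aggregation was triggered with C18-PAF at 1.5 × 10⁻⁸ M and read on an aggregometer. IC50 was taken by linear regression from one curve of ≥4 concentrations, each the mean of 1–3 experiments.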

Assay [2] relates to Rattus norvegicus. The experiment in a line: In vivo inhibition of PAF induced hypotension in rats after intravenous administration. Conditions: read-out: ID50 (the source's name). In short, it runs like this:
(§1)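 Male Sprague-Dawley rats (180–220 g) were anesthetized with pentobarbital (50 mg/kg ip), with carotid blood pressure recorded. Compound was given iv in saline (1 mL/kg) via a femoral vein 3 min before PAF (0.5 µg/kg iv). Controls received vehicle. Percent inhibition of hypotension versus controls gave ID50 by linear regression over ≥4 doses, each the mean of ≥2 experiments.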

The test system of assay [3] is Rattus norvegicus. Briefly: In vivo inhibition of PAF induced hypotension in rats after intravenous administration. Particulars: read-out: ID50 (the source's name). In short, it runs like this:
as §1

`CCCCCCCCCCCCCCCCCNC(=O)OCCSCCOC(=O)N(Cc1cccc[n+]1CC)C(=O)C(C)(C)C.[I-]`: in assay [1] (Oryctolagus cuniculus), the IC50 turned out to be 150 nM. For the same compound, the ED50 in assay [2] is 0.33 mg/kg.

In turn, `CCCCCCCCCCCCCCCNC(=O)OCC1CCC(COC(=O)N(Cc2cccc[n+]2CC)C(C)=O)O1.[I-]` (centres undefined) came in with an IC50 in assay [1] (Oryctolagus cuniculus) of 72 nM. In assay [2], the ED50 was 0.098 mg/kg.

`CCCCCCCCCCCCCCCCCNC(=O)OCCOCCOC(=O)N(Cc1cccc[n+]1CC)C(C)=O`: it took 17 nM to reach half-maximal inhibition in assay [1] (Oryctolagus cuniculus) (IC50).

In assay [1] (Oryctolagus cuniculus), `CC[n+]1ccccc1CN(C(C)=O)C(=O)OCCOCCOC(=O)C(C)(C)C.[I-]` gave a half-maximal inhibitory concentration (IC50) of 1700 nM. Besides, in assay [2], the ED50 was over 5 mg/kg.

`CCCCCCCCCCCCCCCCCNC(=O)OCCSCCOC(=O)N(Cc1cccc[n+]1CC)C(=O)CCCCCCCCCCCCCCC.[I-]`: the IC50 in assay [1] (Oryctolagus cuniculus) turned out to be 8700 nM. In addition, in assay [2], the ED50 was over 5 mg/kg.

The compound `CCCCCCCCCCCCCCCCCCNC(=O)OCCOCCOC(=O)N(Cc1cccc[n+]1CC)C(C)=O.[I-]` had an IC50 in assay [1] (Oryctolagus cuniculus) of 18 nM. The ED50 in assay [2] amounted to 0.019 mg/kg.

With `CCCCCCCCCCCCCCCCCCOCCOCCOC(=O)N(Cc1cccc[n+]1CC)C(C)=O.[I-]`, inhibition in assay [1] (Oryctolagus cuniculus) was half-maximal at 22 nM (IC50). Further, the ED50 in assay [2] worked out at 0.024 mg/kg.

In assay [1], `CCCCCCCCCCCCCCCCCNC(=O)OCCSCCOC(=O)N(Cc1cccc[n+]1CC)C(C)=O` [listing 1 of 3 here] returned an IC50 of 5.6 nM.

In assay [1] (Oryctolagus cuniculus), `CCCCCCCCCCCCCCCCCCCCOC(=O)N(Cc1cccc[n+]1CC)C(C)=O.[I-]` registered an IC50 of 160 nM. In addition, in assay [2], the ED50 amounted to 0.33 mg/kg.

Turning to `CCCCCCCCCCCCCCCCCNC(=O)OCC[S+]([O-])CCOC(=O)N(Cc1cccc[n+]1CC)C(C)=O.[I-]` (centres undefined), the IC50 in assay [1] (Oryctolagus cuniculus) turned out to be 27 nM. Also, the ED50 in assay [2] came to 0.025 mg/kg.

The compound `CCCCCCCCCCCCCCCCCNC(=O)OCCS(=O)(=O)CCOC(=O)N(Cc1cccc[n+]1CC)C(C)=O.[I-]` displayed an IC50 in assay [1] (Oryctolagus cuniculus) of 11 nM. Besides, the ED50 in assay [2] was 0.019 mg/kg.

As for `CC[n+]1ccccc1CN(C(C)=O)C(=O)OCCOCCOC(=O)NCCCc1ccccc1`, in assay [1] (Oryctolagus cuniculus), the IC50 turned out to be 1300 nM.

In turn, `CCCCCCCCCCCCCCCCCCNC(=O)OCC(COC(=O)N(Cc1cccc[n+]1CC)C(C)=O)OC.[I-]` (centres undefined) showed an IC50 in assay [1] of 11 nM. For the same compound, the ED50 in assay [2] was determined as 0.011 mg/kg.

In assay [1] (Oryctolagus cuniculus), `CCCCCCCCCCCCCCCCCCNC(=O)OCCCOC(=O)N(Cc1cccc[n+]1CC)C(C)=O.[I-]` returned an IC50 of 23 nM. In addition, the ED50 in assay [2] came to 0.02 mg/kg.

Take `CCCCCCCCCCCCCCCCCNC(=O)OCCOCCOC(=O)N(Cc1cccc[n+]1C)C(C)=O`: the IC50 in assay [1] (Oryctolagus cuniculus) worked out at 55 nM.

`CCCCCCCCCCCCCCCNC(=O)OCCOCCOC(=O)N(Cc1cccc[n+]1CC)C(=O)OCC` registered an IC50 in assay [1] (Oryctolagus cuniculus) of 23 nM.

In turn, `CCCCCCCCCCCCCCCNC(=O)OCC1COC(COC(=O)N(Cc2cccc[n+]2CC)C(C)=O)O1.[I-]` (centres undefined) yielded an IC50 in assay [1] (Oryctolagus cuniculus) of 7.5 nM. Further, the ED50 in assay [2] is 0.085 mg/kg.

In assay [1], `CCCCCCCCCCCCCCCCCNC(=O)OCCSCCOC(=O)N(Cc1cccc[n+]1CC)C(C)=O` [listing 2 of 3 here] came in with an IC50 of 12 nM.

For `CCCCCCCCCCCCCCCNC(=O)OCCCCCOC(=O)N(Cc1cccc[n+]1CC)C(C)=O`, the midpoint of inhibition in assay [1] (Oryctolagus cuniculus), the IC50, lay at 24 nM.

As for `CCSCCOC(=O)N(Cc1cccc[n+]1CC)C(C)=O.[I-]`, in assay [1] (Oryctolagus cuniculus), the IC50 turned out to be 190 nM. Besides, the ED50 in assay [2] is 0.37 mg/kg.

As for `CCCCCCCCCCCCCCCCCCOCCSCCOC(=O)N(Cc1cccc[n+]1CC)C(C)=O`, in assay [1] (Oryctolagus cuniculus), the IC50 was determined as 15 nM. This lies in the double-digit nanomolar range.

As for `CCCCCCCCCCCCCCCCOCCSCCOC(=O)N(Cc1cccc[n+]1CC)C(C)=O`, the IC50 in assay [1] (Oryctolagus cuniculus) came out at 5.1 nM.

`CCCCCCCCCCCCCCCCCNC(=O)OCCOCCOC(=O)N(Cc1cccc[n+]1CC)C(=O)OCC` registered an IC50 in assay [1] (Oryctolagus cuniculus) of 8.8 nM.

As for `CCCCCCCCCCCCCCCNC(=O)OCCOCCOC(=O)N(Cc1cccc[n+]1CCC)C(C)=O`, in assay [1] (Oryctolagus cuniculus), the IC50 came out at 230 nM.

In turn, `CCCCCCCCCCCCCCCCCNC(=O)OCCSCCOC(=O)N(Cc1cccc[n+]1CC)C(=O)c1ccccc1OC.[I-]` displayed a half-maximal inhibitory concentration (IC50) in assay [1] (Oryctolagus cuniculus) of 9.1 nM. The ED50 in assay [2] was 0.019 mg/kg.

As to `CCCCCCCCCCCCCCCCCCCCCCOC(=O)N(Cc1cccc[n+]1CC)C(C)=O.[I-]`, the IC50 in assay [1] (Oryctolagus cuniculus) amounted to 1400 nM. For the same compound, the ED50 in assay [2] is 0.53 mg/kg.

On to `CCCCCCCCCCCCCCCCCNC(=O)OCCSCCOC(=O)N(Cc1cccc[n+]1CC)C(=O)OCC.[I-]`, for which half-maximal inhibition in assay [1] (Oryctolagus cuniculus) (IC50) was put at 18 nM. Besides, the ED50 in assay [2] turned out to be 0.028 mg/kg.

`CCCCCCCCCCCCCCCNC(=O)OCCOCCOC(=O)CCCCC[n+]1ccsc1.Cc1ccc(S(=O)(=O)[O-])cc1` registered an IC50 in assay [1] (Oryctolagus cuniculus) of 12000 nM. The ED50 in assay [2] is over 5 mg/kg.

On to `CCCCCCCCCCCCCCCCNC(=O)OCCSCCOC(=O)N(Cc1cccc[n+]1CC)C(C)=O.[I-]`, for which, in assay [1] (Oryctolagus cuniculus), the IC50 turned out to be 14 nM. For the same compound, the ED50 in assay [2] was 0.01 mg/kg.

Take `CCCCCCCCCCCCCCCNC(=O)OCCOCCOCCOC(=O)N(Cc1cccc[n+]1CC)C(C)=O.[I-]`: half-maximal inhibition in assay [1] (Oryctolagus cuniculus) (IC50) required 12 nM. The ED50 in assay [2] is 0.028 mg/kg.

The compound `CCCCCCCCCCCCCCCNC(=O)OCCSCCOC(=O)N(Cc1cccc[n+]1CC)C(C)=O.[I-]` displayed an IC50 in assay [1] (Oryctolagus cuniculus) of 8.4 nM. In assay [2], the ED50 was 0.04 mg/kg.

Compound `CCCCCCCCCCCCCCCNC(=O)OCCOCCOC(=O)N(Cc1cccc[n+]1CC)C(C)=O` came in with an IC50 in assay [1] (Oryctolagus cuniculus) of 22 nM.

In assay [1] (Oryctolagus cuniculus), `CCCCCCCCCCCCCCCNC(=O)OCC1OCC(COC(=O)N(Cc2cccc[n+]2CC)C(C)=O)O1.[I-]` (centres undefined) had an IC50 of 26 nM. In addition, in assay [2], the ED50 stood at 0.11 mg/kg.

As for `CCOC(=O)N(Cc1cccc[n+]1CC)C(C)=O.[I-]`, the IC50 in assay [1] (Oryctolagus cuniculus) is 24000 nM. In addition, the ED50 in assay [2] is over 5 mg/kg.

As for `CC[n+]1ccccc1CN(C(C)=O)C(=O)OCCOCCOC(=O)NCC1CCCCC1`, the IC50 in assay [1] (Oryctolagus cuniculus) stood at 2000 nM.

Compound `CCCCCCCCCCCCCCCCCCOC(=O)N(Cc1cccc[n+]1CC)C(C)=O.[I-]` showed an IC50 in assay [1] (Oryctolagus cuniculus) of 870 nM. In assay [2], the ED50 is 0.17 mg/kg.

`CCCCCCCCCCCCCCCCCNC(=O)OCCSCCOC(=O)N(Cc1cccc[n+]1CC)C(C)=O` [listing 3 of 3 here] had an IC50 in assay [1] of 8.6 nM. In other words, the single-digit nanomolar range.

The compound `CCCCCCCCCCCCCCCCCCNC(=O)OCCSCCOC(=O)N(Cc1cccc[n+]1CC)C(C)=O.[I-]` came in with an IC50 in assay [1] (Oryctolagus cuniculus) of 5.9 nM. The ED50 in assay [2] was 0.015 mg/kg.

`CCCCCCCCCCCCCCCCCCNC(=O)OCC(COC(=O)N(Cc1cccc[n+]1CC)C(C)=O)OC.[Cl-]` (centres undefined) [CV-6209] yielded a half-maximal inhibitory concentration (IC50) in assay [1] (Oryctolagus cuniculus) of 12 nM. Moreover, the ED50 in assay [3] was 0.0078 mg/kg.

Broadly, the IC50 is the concentration that inhibits the measured activity by half. Low readings indicate greater potency, high ones weaker potency.
